Data reported in ChEMBL document CHEMBL1811883, “The combination of 4-anilinoquinazoline and cinnamic acid: a novel mode of binding to the epidermal growth factor receptor tyrosine kinase” (Bioorg Med Chem, 2011).
pIC50: −log10 of the molar value. In brackets after ≈: the same amount, converted by molar mass.

Tests used:
A549 = test: Antiproliferative activity against human A549 cells after 48 hrs by MTT assay; format: functional, cell-based; conditions: A549, 48 h
In short: (§1)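 Cells exposed to compound at final concentrations from 0.01 to 100 (µg/mL per text) for 48 h. MTT (5 mg/mL in PBS) added for 6 h, then 10% SDS in 0.01 N HCl for a further 4 h at 37 °C. Absorbance read at 570 nm; survival expressed relative to untreated cells.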

B16-F10 = test: Antiproliferative activity against mouse B16F10 cells assessed as inhibition of serum-stimulated cell growth after 48 hrs by MTT assay; format: functional, cell-based; conditions: B16-F10, 48 h; in short: as §1
[1] = target: Epidermal growth factor receptor (Homo sapiens, UniProt P00533); test: Inhibition of recombinant EGFR expressed in baculovirus infected Sf9 cells after 1 hr by DELFIA/time-resolved fluorimetry assay
A431 (Homo sapiens) = test: Antiproliferative activity against human A431 cells expressing EGFR assessed as inhibition of basal cell growth after 48 hrs by MTT assay; conditions: A431, 48 h

Epidermal growth factor receptor, sequence (P00533 whole entry): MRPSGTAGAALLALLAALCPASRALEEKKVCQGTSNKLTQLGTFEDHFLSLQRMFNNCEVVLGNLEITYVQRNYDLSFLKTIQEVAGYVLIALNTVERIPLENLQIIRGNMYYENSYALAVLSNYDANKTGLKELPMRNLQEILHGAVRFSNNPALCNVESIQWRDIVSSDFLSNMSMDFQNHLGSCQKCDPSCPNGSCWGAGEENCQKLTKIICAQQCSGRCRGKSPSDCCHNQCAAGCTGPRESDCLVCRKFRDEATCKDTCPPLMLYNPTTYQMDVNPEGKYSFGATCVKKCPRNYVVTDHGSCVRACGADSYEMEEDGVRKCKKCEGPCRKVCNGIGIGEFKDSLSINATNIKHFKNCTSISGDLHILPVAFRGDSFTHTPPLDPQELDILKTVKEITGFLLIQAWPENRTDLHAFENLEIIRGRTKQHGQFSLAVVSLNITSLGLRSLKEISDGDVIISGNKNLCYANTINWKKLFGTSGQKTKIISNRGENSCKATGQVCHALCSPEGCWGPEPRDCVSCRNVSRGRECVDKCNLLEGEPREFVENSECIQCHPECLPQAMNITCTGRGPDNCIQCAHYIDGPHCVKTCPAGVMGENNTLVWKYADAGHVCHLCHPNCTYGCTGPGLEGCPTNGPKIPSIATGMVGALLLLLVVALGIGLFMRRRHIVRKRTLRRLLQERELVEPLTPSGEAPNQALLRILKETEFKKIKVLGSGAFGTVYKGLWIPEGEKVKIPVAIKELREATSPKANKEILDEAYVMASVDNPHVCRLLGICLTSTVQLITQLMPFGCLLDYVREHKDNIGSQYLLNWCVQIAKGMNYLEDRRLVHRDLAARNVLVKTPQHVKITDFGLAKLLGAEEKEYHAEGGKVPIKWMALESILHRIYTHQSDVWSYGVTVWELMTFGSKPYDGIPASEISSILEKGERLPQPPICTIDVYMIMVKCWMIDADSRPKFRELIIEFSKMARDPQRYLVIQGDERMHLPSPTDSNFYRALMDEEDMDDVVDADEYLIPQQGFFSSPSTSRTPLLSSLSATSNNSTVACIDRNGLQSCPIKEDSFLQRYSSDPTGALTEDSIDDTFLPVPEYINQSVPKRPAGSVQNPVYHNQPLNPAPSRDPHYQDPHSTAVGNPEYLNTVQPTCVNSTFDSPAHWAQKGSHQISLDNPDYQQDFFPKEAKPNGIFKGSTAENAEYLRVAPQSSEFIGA

Structure (SMILES) | IC50 (A549) | IC50 (B16-F10) | pIC50 [1] | pIC50 (A431 (Homo sapiens))
O=C(/C=C/c1cccs1)Nc1ccc2ncnc(Nc3cccc(Br)c3)c2c1 | 4.66 µg/mL (≈ 10.3 µM) | 2.51 µg/mL (≈ 5.56 µM) | – | –
COc1ccc(/C=C/C(=O)Nc2ccc3ncnc(Nc4cccc(Br)c4)c3c2)cc1 | 3.36 µg/mL (≈ 7.07 µM) | 1.24 µg/mL (≈ 2.61 µM) | 5.14 | –
COc1cccc(/C=C/C(=O)Nc2ccc3ncnc(Nc4cccc(Cl)c4)c3c2)c1 | 2.58 µg/mL (≈ 5.99 µM) | 1.05 µg/mL (≈ 2.44 µM) | 5.18 | –
O=C(/C=C/c1ccccc1Cl)Nc1ccc2ncnc(Nc3cccc(Br)c3)c2c1 | 6.63 µg/mL (≈ 13.8 µM) | 2 µg/mL (≈ 4.17 µM) | – | –
O=C(/C=C/c1ccccc1)Nc1ccc2ncnc(Nc3cccc(Br)c3)c2c1 | 3.96 µg/mL (≈ 8.89 µM) | 1.45 µg/mL (≈ 3.26 µM) | – | –
O=C(/C=C/c1ccc(Cl)cc1)Nc1ccc2ncnc(Nc3cccc(Cl)c3)c2c1 | 12.4 µg/mL (≈ 28.6 µM) | 9.97 µg/mL (≈ 22.9 µM) | – | –
Nc1ccc2ncnc(Nc3cccc(Br)c3)c2c1 | – | – | – | 4.38
O=C(/C=C/c1ccc(Br)cc1)Nc1ccc2ncnc(Nc3cccc(Cl)c3)c2c1 | 1.86 µg/mL (≈ 3.88 µM) | 0.75 µg/mL (≈ 1.56 µM) | 5.46 | –
O=C(/C=C/c1ccc(Br)cc1)Nc1ccc2ncnc(Nc3cccc(Br)c3)c2c1 | 15.3 µg/mL (≈ 29.2 µM) | 10.7 µg/mL (≈ 20.3 µM) | – | –
COc1cccc(/C=C/C(=O)Nc2ccc3ncnc(Nc4cccc(Br)c4)c3c2)c1 | 2.05 µg/mL (≈ 4.31 µM) | 0.87 µg/mL (≈ 1.83 µM) | 5.22 | –
O=C(/C=C/c1cccc2ccccc12)Nc1ccc2ncnc(Nc3cccc(Cl)c3)c2c1 | 1.49 µg/mL (≈ 3.3 µM) | 0.671 µg/mL (≈ 1.49 µM) | 5.55 | –
O=C(/C=C/c1ccccc1Br)Nc1ccc2ncnc(Nc3cccc(Br)c3)c2c1 | 2.38 µg/mL (≈ 4.54 µM) | 0.92 µg/mL (≈ 1.76 µM) | 5.37 | –
O=C(/C=C/c1cccs1)Nc1ccc2ncnc(Nc3cccc(Cl)c3)c2c1 | 9.23 µg/mL (≈ 22.7 µM) | 4.26 µg/mL (≈ 10.5 µM) | – | –
O=C(/C=C/c1ccccc1Br)Nc1ccc2ncnc(Nc3cccc(Cl)c3)c2c1 | 5.63 µg/mL (≈ 11.7 µM) | 1.65 µg/mL (≈ 3.44 µM) | – | –
C#Cc1cccc(Nc2ncnc3cc(OCCOC)c(OCCOC)cc23)c1 [ERLOTINIB] | – | 0.02 µg/mL (≈ 0.0508 µM) | – | –
Nc1ccc2ncnc(Nc3cccc(Cl)c3)c2c1 | – | – | – | 4.33
O=C(/C=C/c1ccc([N+](=O)[O-])cc1)Nc1ccc2ncnc(Nc3cccc(Cl)c3)c2c1 | 5.26 µg/mL (≈ 11.8 µM) | 2.05 µg/mL (≈ 4.6 µM) | 5.46 | 5.67
O=C(/C=C/c1ccccc1[N+](=O)[O-])Nc1ccc2ncnc(Nc3cccc(Br)c3)c2c1 | 0.92 µg/mL (≈ 1.88 µM) | 0.338 µg/mL (≈ 0.689 µM) | 5.99 | 6.01
Cc1ccc(/C=C/C(=O)Nc2ccc3ncnc(Nc4cccc(Cl)c4)c3c2)cc1 | 6.03 µg/mL (≈ 14.5 µM) | 2.02 µg/mL (≈ 4.87 µM) | – | –
O=C(/C=C/c1ccc(Cl)cc1)Nc1ccc2ncnc(Nc3cccc(Br)c3)c2c1 | 1.06 µg/mL (≈ 2.21 µM) | 0.38 µg/mL (≈ 0.792 µM) | 5.92 | –
O=C(/C=C/c1ccccc1Cl)Nc1ccc2ncnc(Nc3cccc(Cl)c3)c2c1 | 4.58 µg/mL (≈ 10.5 µM) | 1.74 µg/mL (≈ 4 µM) | – | –
O=C(/C=C/c1cccc([N+](=O)[O-])c1)Nc1ccc2ncnc(Nc3cccc(Br)c3)c2c1 | – | – | 6.92 | 6.48
O=C(/C=C/c1ccccc1)Nc1ccc2ncnc(Nc3cccc(Cl)c3)c2c1 | 1.58 µg/mL (≈ 3.94 µM) | 0.68 µg/mL (≈ 1.7 µM) | 5.44 | –
O=C(/C=C/c1ccc([N+](=O)[O-])cc1)Nc1ccc2ncnc(Nc3cccc(Br)c3)c2c1 | 1.85 µg/mL (≈ 3.77 µM) | 0.981 µg/mL (≈ 2 µM) | 5.29 | 5.87
O=C(/C=C/c1ccccc1[N+](=O)[O-])Nc1ccc2ncnc(Nc3cccc(Cl)c3)c2c1 | 0.78 µg/mL (≈ 1.75 µM) | 0.3 µg/mL (≈ 0.673 µM) | – | 6.12
O=C(/C=C/c1cccc([N+](=O)[O-])c1)Nc1ccc2ncnc(Nc3cccc(Cl)c3)c2c1 | – | – | 6.72 | 6.31
Cc1ccc(/C=C/C(=O)Nc2ccc3ncnc(Nc4cccc(Br)c4)c3c2)cc1 | 3.01 µg/mL (≈ 6.55 µM) | 1.39 µg/mL (≈ 3.03 µM) | – | –
COc1ccccc1/C=C/C(=O)Nc1ccc2ncnc(Nc3cccc(Br)c3)c2c1 | 3.55 µg/mL (≈ 7.47 µM) | 1.28 µg/mL (≈ 2.69 µM) | 5.11 | –
